Shown are actives, neighbours in structure and some others; about 3.4% of the full set was active somewhere.
MC4R antag cAMP: MC4R antagonists of cAMP signaling, primary screen, cell-based, TR-FRET, antagonist arm of biased-ligand search; Melanocortin receptor 4 (Homo sapiens), P32245; MC4R-expressing cells, MTII-stimulated cAMP, LANCE TR-FRET; inhibition, % at 6.5 µM; 0.48% of 360,000 active; AID 540295, 2011;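 active means inhibition above its plate's cutoff, the mean of tested wells on that plate plus 3 SD, cut at about 29% in these data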
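Test system: U2OS cells stably expressing human melanocortin 4 receptor (MC4R); also added: Melanotan II challenge; compound: 6.5 µM single dose; timing: 30-min compound preincubation, 1-h Melanotan II challenge, 1-h detection, room temperature; signal: Eu-cAMP/anti-cAMP TR-FRET, emission 671 nm; repeats: one well per compound, no replicates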
MIN6 prolif-1: inducers of MIN6 beta-cell proliferation, primary screen, ATP luminescence, uHTS. MIN6 cells proliferation, ATPlite luminescence, 48 h; cells starved in 0.2% serum; 100% = growth in 10% serum. proliferation, % at 10 µM. 0.29% of 330,000 active;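 active means compounds whose signal lies at least 3.5 SD above the mean of all wells on their plate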
ANO1 activ: TMEM16A chloride channel activators or potentiators, primary screen, cell-based, HTS; 0.3% of 340,000 active; Anoctamin-1 (Mus musculus), Q8BHY3; B-score at 10 µM; AID 623877, 2012; HEK293 TMEM16A/YFP-H148Q/I152L, iodide quench fluorescence; active compounds read low;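 active means fluorescence-ratio B-score plate-corrected deviation score at least 3 library SD below zero, with starting fluorescence score within 5 deviations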;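 further: channel opened by trigger with iodide after compound preincubation; score built on the fluorescence ratio of max minus min over baseline; more negative score means more quench and so TMEM16A activation or potentiation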
m5-HT2A agonist: mouse Htr2a agonists via beta-arrestin recruitment, primary screen, cell-based, luminescence; 0.66% of 360,000 active; CHO-K1 mHTR2A beta-arrestin complementation; percent of 30 µM serotonin response; activation, % at 7.6 µM;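 active means activation above a run cutoff, the mean activation of all tested compounds plus 3 SD, cut at about 14% in these data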
Target sequence (P35363 whole entry, looked up): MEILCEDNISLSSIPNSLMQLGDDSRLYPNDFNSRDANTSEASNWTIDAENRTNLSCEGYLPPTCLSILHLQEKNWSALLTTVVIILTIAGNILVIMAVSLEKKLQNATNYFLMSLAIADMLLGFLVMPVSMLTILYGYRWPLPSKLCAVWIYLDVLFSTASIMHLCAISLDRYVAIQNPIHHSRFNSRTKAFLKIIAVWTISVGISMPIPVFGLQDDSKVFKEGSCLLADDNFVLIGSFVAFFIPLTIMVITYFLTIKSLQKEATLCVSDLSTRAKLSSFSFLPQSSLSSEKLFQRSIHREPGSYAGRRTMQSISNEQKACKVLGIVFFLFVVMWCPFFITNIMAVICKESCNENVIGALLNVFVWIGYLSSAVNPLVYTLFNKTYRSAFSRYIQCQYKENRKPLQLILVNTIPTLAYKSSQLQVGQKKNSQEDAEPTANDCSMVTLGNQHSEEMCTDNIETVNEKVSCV
TMEM16A inh: TMEM16A chloride channel inhibitors, primary screen, cell-based, HTS | Anoctamin-1 (Mus musculus), Q8BHY3 | HEK293 TMEM16A/YFP iodide influx fluorescence, ionomycin | normalized B-score (activity score, 25-100; higher = stronger inhibition) at 10 µM | 1.2% of 310,000 active | AID 588511, 2011;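 active means ratio plate-corrected score three or more library SD toward inhibition, starting fluorescence score within five deviations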;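 further: score derived from kinetic fluorescence span divided by baseline fluorescence per well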
MC4R ag barr: MC4R agonists recruiting beta-arrestin, primary screen, cell-based, luminescence, agonist arm of biased-ligand search | Melanocortin receptor 4 (Homo sapiens), P32245 | U2OS MC4R beta-arrestin complementation; percent of melanotan II response, DMSO zero | activation, % at 8.9 µM | 0.98% of 360,000 active | AID 540308, 2011;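 active means activation above a per-plate cutoff, the mean activation of sample wells on that plate plus 3 SD, cut at about 8% in these data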
MIN6 prolif-2: inducers of beta-cell proliferation in MIN6, confirmation, MIN6 cells, mouse. shares compounds with MIN6 prolif-1. ATPlite luminescence, 48 h; cells kept in 0.2% serum; scaled between 0.2% and 10% serum. proliferation increase, % at 50 µM. 920 tested, under 10 active;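 active means proliferation increase above 40% at any of the four tested concentrations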
A number is an active result; n = inactive; x = not tested or not shown.

SMILES | MC4R antag cAMP | MIN6 prolif-1 | ANO1 activ | m5-HT2A agonist | TMEM16A inh | MC4R ag barr | MIN6 prolif-2
Cc1ccc(-n2c(SCC(=O)N3CCCCC3)nc(O)c(Cc3ccccc3)c2=O)cc1 | n | n | n | n | n | n | x
COc1cccc(C(C)(O)c2nc(-c3ccc(F)c(Cl)c3)cs2)c1 (stereo unspecified) | n | x | x | n | x | n | x
O=C(c1cnsn1)N1CCC(CO)(Cc2cccc(F)c2)CC1 | n | 8.2 | n | n | n | n | n
CC1Sc2ccc(S(=O)(=O)CCC(=O)N3CCN(c4ccccc4F)CC3)cc2NC1=O (stereo unspecified) | n | n | n | n | n | n | x
Cc1cccc(N2C(N)=NC(N)=NC23CCCCC3)c1 | n | x | n | n | n | n | x
CC1=C(C(=O)N2CCCCCC2)CC(CC(=O)NCCc2ccccn2)C(=O)N1CCCN1CCCC1=O (stereo unspecified) | x | x | x | n | x | x | x
COCCNc1nc(-c2ccccc2CO)c2sc(-c3ccccc3)cc2n1 | n | x | x | n | x | n | x
CCOc1ccc(C(=O)Nc2ccc3c(c2)OCO3)cc1OCC | n | 5.5 | n | n | n | n | n
N#CC(c1ccccn1)c1ncc(C(F)(F)F)cc1Cl (stereo unspecified) | n | 8.3 | n | n | n | n | n
CCNC(=S)Nc1ccc(N2CCCCC2)cc1 | n | n | n | n | n | n | x
O=C(OC1CCN(c2ncc(C(F)(F)F)cc2Cl)CC1)c1ccc(Cl)cc1 | n | n | n | n | n | n | x
COc1ccc2[nH]c(C(=O)O)c(NS(=O)(=O)c3ccc(Cl)s3)c2c1 | n | n | n | n | n | n | x
COC(=O)c1c(C)[nH]c(C(=O)OCC(=O)N(CC(C)C)c2c(N)n(Cc3ccccc3)c(=O)[nH]c2=O)c1C | n | n | n | n | n | n | x
CC1CCCN(C2(O)C(=O)Nc3ccc(Cl)cc32)C1 (stereo unspecified) | n | n | n | n | n | n | x
CCC(=O)Nc1cc(Cl)ccc1C(=O)O | n | n | n | n | n | n | x
COc1ccc(CNC/C=C/c2ccccc2)cc1 | n | 7.6 | n | n | n | n | n
Nc1nc(CSc2nc3ccccc3s2)nc(N2CCCCC2)n1 | n | 9.0 | n | n | n | n | n
c1ccc(-c2csc(N3CCOCC3)n2)cc1 | n | n | n | n | n | n | x
CCOC(=O)C1=C(C)NC(=O)NC1c1ccc(OC(=O)c2ccco2)c(OC)c1 (stereo unspecified) | n | 4.7 | n | n | n | n | n
CC(=O)CCc1ccc(OCCCOc2cccc3cccnc23)cc1 | n | 5.7 | n | n | n | n | n
COc1cc([N+](=O)[O-])ccc1NC(=O)c1cccc(NC(=O)C(C)C)c1 | n | 7.8 | n | n | n | n | n
O=C(CCCN1C(=O)C(=Cc2ccc3c(c2)OCO3)SC1=S)Nc1ccc(C(=O)O)c(O)c1 | n | x | x | n | x | n | x
CCN(CC)C(=O)c1nc[nH]c1C(=O)N1CCc2ccccc2C1 | n | n | n | n | x | n | x
Cc1ccc(OCCNC(=O)CNC(=O)c2ccc3c(c2)OCO3)cc1 | n | 11 | n | n | n | n | n
CCC(=O)N1CCc2cc(OC)c(OC)cc2C1COc1ccc(F)cc1 (stereo unspecified) | n | 9.3 | n | n | n | n | n
SMILES | MC4R antag cAMP | MIN6 prolif-1 | ANO1 activ | m5-HT2A agonist | TMEM16A inh | MC4R ag barr | MIN6 prolif-2
COc1cccc(C(C(=O)NC(C)(C)C)N(C(=O)CCC(=O)Nc2cc(C)on2)C(C)(C)C)c1OC (stereo unspecified) | n | 5.2 | n | n | n | n | n
O=C(CSc1nnc(SCc2ccccc2Cl)s1)N/N=C/c1ccc(C(=O)O)cc1 | n | n | n | n | n | n | x
CC(COc1ccc(C(C)C)cc1)NC(=O)c1ccc(Br)o1 (stereo unspecified) | n | n | n | n | n | n | x
CCCN1Cc2cccc(C(=O)Nc3ccc(CC)cc3)c2C1=O | n | 7.1 | n | n | n | n | n
COc1ccccc1C(=O)Nc1sc(C(=O)N2CCCC2)c(C)c1C#N | n | 8.8 | n | n | n | n | n
COc1ccccc1N1CCN(C(=O)c2cc3c(=O)n4ccccc4nc3s2)CC1 | n | 13 | n | n | x | n | n
COc1ccccc1N(CCC#N)C(=S)Nc1ccc(S(=O)(=O)N2CCOCC2)cc1 | n | n | n | n | x | n | x
O=c1c2ccccc2nc(SCc2cn3ccsc3n2)n1-c1ccccc1 | n | 6.1 | n | n | n | n | n
CCS(=O)(=O)Nc1ccc(-c2nnc(SCC(=O)OC)o2)cc1 | n | n | n | n | n | n | x
C=CCOn1c(C)c(C(C)=O)c2c3no[n+]([O-])c3ccc21 | n | 7.6 | n | n | n | n | n
COc1ccc([C@@]23Oc4cc(OC)cc(OC)c4[C@]2(O)[C@H](O)[C@H](C(=O)N(C)C)[C@H]3c2ccccc2)cc1 | n | x | n | n | x | n | x
CN1CCN(CCCNC(=O)c2ccc3c(Cl)c4c(nc3c2)CCCC4)CC1 | n | n | n | n | n | n | x
CC(C)c1nc(CN2CCCCC2)cc(=O)[nH]1 | n | 8.9 | n | n | n | n | n
CN1C(=O)N(C)c2ccc(Br)c3cccc1c23 | n | 8.6 | n | n | n | n | n
CC(=O)Oc1cc(C)cc2oc(=O)cc(-c3ccccc3)c12 | n | n | n | n | n | n | x
COc1ccc(/C=C/C(=O)OCC(=O)NC2CCCC2)cc1OC | n | 11 | n | n | x | n | n
CCOc1ccc(S(=O)(=O)N(CC)CC(=O)NCc2ccncc2)cc1C | n | n | n | n | n | n | x
N#Cc1nc(-c2ccco2)oc1NCc1ccccc1Cl | n | 4.6 | n | n | n | n | n
CCC[C@H]1COCCS(=O)(=O)N1Cc1ccc(Br)cc1 | x | n | x | x | n | x | x
Cc1[nH]c2ccccc2c1C(=O)CSC(=S)N1CCOCC1 | n | n | n | n | n | n | x
CC(C)C[C@H](NC(=O)N1CCn2c1nc1ccccc12)C(=O)N1CCCCC1 | n | 12 | n | n | n | n | n
CCOC(=O)N(C)c1c(CC)nc2c(OCc3ccccc3C)cccn12 | n | x | x | n | x | n | x
CCCCn1c2nc3ccccc3nc2c2c(=O)n(C(C)CC)cnc21 (stereo unspecified) | n | n | n | n | n | n | x
